Measurements as given in the EternaBench riboswitch data.

Tested on: MS2 coat protein
Test: apparent Kd, MS2 coat protein; higher = weaker binding; RNA-MaP array; FMN 200 µM where present
How it was run: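 In 100 mM Tris-HCl pH 7.5, 80 mM KCl, 4 mM MgCl2, BSA, DTT, yeast tRNA and Tween-20, SNAP-549-labelled MS2 coat protein was titrated from 0.7 or 1.5 nM, doubling to 3 µM, over designs transcribed by stalled E. coli RNA polymerase on Illumina sequencing-chip clusters. This was done first without ligand, then with ligand held constant. After green signal was normalised to red-channel RNA signal and control-cluster median Fmax, the apparent Kd was taken as the median of filtered per-cluster binding-curve fits.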

[1] = designed as: OFF switch for flavin mononucleotide, no ligand
[2] = ligand present: flavin mononucleotide, designed as: OFF switch for flavin mononucleotide
[3] = designed as: ON switch for flavin mononucleotide, no ligand
[4] = ligand present: flavin mononucleotide, designed as: ON switch for flavin mononucleotide

GUCAGCUCGUGAGGAUAUACAAUACUGCUUCGGCAGUGUAUUAAGAUCACAUGAGGAUCACCCAUGUAGAAGGCACGAGCUGAU
apparent Kd [1]: 7.88 nM | apparent Kd [2]: 60.4 nM

UAUAUAUAGUAAGGAUAUGUAUUAUUUUUAUAAACAGAAGGUACUGACAUGAGGAUCACCCAUGUUUUAGUGUGGGCAUGUAGA
apparent Kd [1]: 49.1 nM | apparent Kd [2]: 70.4 nM

GGCUACGUUUCGUAGCAGUGUCAUCGAGAAGGCCCUGACAUGAGGAUCACCCAUGUUGUUACAUGGGAGGAUAUCGAUGAUACC
apparent Kd [3]: 12.1 nM | apparent Kd [4]: 5.27 nM

UUAAAUCAUGUAGGAUAUGCAUGGCGAAGCUACGCAGAAGGACAUGAGGAUCACCCAUGUUAUAGCUACCCAGUACGGUGGCAA
apparent Kd [1]: 95.5 nM | apparent Kd [2]: 251 nM

CCAUCGUGUGUGAGGAUAUGCUGGUCCUUGGAUCAGCAGAAGGCACAUGAGGAUCACCCAUGUGAAUACGAUGG
apparent Kd [1]: 16.3 nM | apparent Kd [2]: 29.5 nM

GCGGGAUGAGUCGUUGGUUCACAUGAGGAUCACCCAUGUAGGGAGGAUAUACAUCUGGUCCCGGAGUAGAAGGCCCUACAUCGG
apparent Kd [1]: 163 nM | apparent Kd [2]: 107 nM

UAUGGUUAAGUCAGGAUAUACGUGCAGUUUUCUGAGUAGAAGGGACAUGAGGAUCACCCAUGUAUGGUAGUGUU
apparent Kd [1]: 72.2 nM | apparent Kd [2]: 73.6 nM

AAUAUGUUGCAGAAGGUUAUAUUUAUAACGUUCCUCAUGACAUGAGGAUCACCCAUGUAAUUGUUGAAGGAUAUGCAAUAUAUU
apparent Kd [1]: 5.41 nM | apparent Kd [2]: 5.62 nM

GUGUAGGCAGGAUAUACAUGAGGAUCACCCAUGUGAAUAAGAUAGAAUAAGAUAAAGUGUAGAAGGGUUAGUGU
apparent Kd [1]: 40.7 nM | apparent Kd [2]: 32.4 nM

UCCUCUUUGAAGAAGGCGUGGUUAUGCUAGCCGCGAGGAUAUUCACAUGAGGAUCACCCAUGUGGAUUUCAGUCCGCUCAAAAC
apparent Kd [1]: 10.2 nM | apparent Kd [2]: 22.9 nM

CGCUCAUUAUAUAAGGAAAGAAUCAGAAGGCGUUACAUGAGGAUCACCCAUGUUUUGUAUAGUAACGAGGAUAUGAUAUGAGCG
apparent Kd [1]: 18.6 nM | apparent Kd [2]: 16 nM

CGAAGCCAAGGAUAUACAUGAGGAUCACCCAUGUGUUCCAGGCAAGCACAGCAGCGACGUAGAAGGUGGCUUCA
apparent Kd [1]: 17.6 nM | apparent Kd [2]: 41.7 nM

AAUAAACAUGAGGAUCACCCAUGUAAAUGGGCGAUAGGAUAUGCGAAAAUAAAGAAAGAAGCAGAAGGAUCGAAGA
apparent Kd [3]: 846 nM | apparent Kd [4]: 509 nM

CUCAGACAUGAGGAUCACCCAUGUGAGGAUAUGAUGCGAUCGUCGAAAGACGAUAGCAUCAGAAGGUACAAAUG
apparent Kd [1]: 53.1 nM | apparent Kd [2]: 40.5 nM

UUUUCGCGCGCAGGAUAUCCCAUGUGGUUCACACAUGAGGAUCACCCAUGUUUCACCCAUGUGCGGGAGAAGGGUGCGCGUUUC
apparent Kd [3]: 368 nM | apparent Kd [4]: 189 nM

GCAGCUAAUAUUAUACAUGAGGAUCACCCAUGUUACAUGAGUAAGGAUAUUGAUGAUUAUAUAAACAAGAAGGUACGAAGCUGC
apparent Kd [3]: 14.9 nM | apparent Kd [4]: 7.85 nM

UUUGCAUUCCGAGGAUAUUCAUAUAAUAAAUAAACAUGAGGAUCACCCAUGUGGCGAAAGCCUAGGGAGAAGGCGGAAUGCUUU
apparent Kd [3]: 184 nM | apparent Kd [4]: 22 nM

UAUAUAUAGUAAGGAUAUGUAUUAAUUUUAUAAACAGAAGGUACUGACAUGAGGAUCACCCAUGUUUUAGUGUGGGCAUGUAGA
apparent Kd [1]: 102 nM | apparent Kd [2]: 169 nM

UUUUUACAUGAGGAUCACCCAUGUCAGGAUAUCCUUAUAUUUUAUUAUUUUAUUUUUUGGAGAAGGGACUAUUA
apparent Kd [1]: 367 nM | apparent Kd [2]: 225 nM

UUAGAAUUGCAAGGAUAUCUAAUGUAGAUAGUAAGAGAAGGUGCUUGAUAGUUACAUGAGGAUCACCCAUGUAUUUGGGUUUAU
apparent Kd [3]: 395 nM | apparent Kd [4]: 375 nM

UUAAAUCGAAACAUGAGGAUCACCCAUGUGUUGUGGUUAAUAUAGGAUAUGUGUAUACUUUUAUGACAGAAGGAUGAUAAUACU
apparent Kd [3]: 15.5 nM | apparent Kd [4]: 12.6 nM

CGAGAUACGCUCGUCCGAAAGGGACAUGAGGAUCACCCAUGUAGAAGGCGAUGCGCAACUCGCAUUGAGGAUAUAUACUGCAGA
apparent Kd [1]: 5.78 nM | apparent Kd [2]: 5.89 nM

UAAAAGCUAGGAUAUACAUGAGGAUCACCCAUGUCAACCACACGGAUGCGCCGAGCAUGUAGAAGGAGCACCGG
apparent Kd [1]: 18.2 nM | apparent Kd [2]: 24.1 nM

AUUAAUCAGCAGGAUAUAAGUAUCUGAAGGUGGUUAGAAGGGCUGACAUGAGGAUCACCCAUGUGCUCUUCGUG
apparent Kd [1]: 11.7 nM | apparent Kd [2]: 18.8 nM

CUUUUGUGAGGAUAUUAGUAGUAAAUGAAUAAAAUUAUUACUGAGAAGGUACAUGAGGAUCACCCAUGUUCCUC
apparent Kd [1]: 16.8 nM | apparent Kd [2]: 24.6 nM

UUGGACGUCGUAGGAUAUGUAUGAUAUUCCUACAUGAGGAUCACCCAUGUUGACAUGGAAGAAGGACAGAAGGACGAUGUCCAU
apparent Kd [3]: 5.8 nM | apparent Kd [4]: 4.56 nM

AAAAUACAUGAGGAUCACCCAUGUUAGGAUAUGCAAAGCCCAGUUAGCUUUUGGGUAGGUAGAAGGGACGGGUA
apparent Kd [1]: 23.4 nM | apparent Kd [2]: 20.2 nM

GUUAUAAAGGUAGGAUAUAGUAUUAUAAUUAAAUUAGAAGGAUCUCACAUGAGGAUCACCCAUGUAAGAGGAUCACCCAUGUAU
apparent Kd [1]: 11.4 nM | apparent Kd [2]: 8.66 nM

AGUACUCAAAGAGUACCCAUACGGACAUGAGGAUCACCCAUGUAGGAUAUGCUACUCAAAGAGUAGUAGAAGGACAUAUUCCUC
apparent Kd [1]: 9.52 nM | apparent Kd [2]: 20.3 nM

GCAAAGCCUGACAUGAGGAUCACCCAUGUUAGAUUGUUAUGUCAGGAUAUUGUCUAGAAACUAGACAAGAAGGGAUGCUUUGCA
apparent Kd [3]: 463 nM | apparent Kd [4]: 27.3 nM

CUUUUGUGAGGAUAUCAGUAGUAAAUAAAUAAAAUUACUACUGAGAAGGCACAUGAGGAUCACCCAUGUUCCUU
apparent Kd [1]: 14.7 nM | apparent Kd [2]: 28.4 nM

GUGCAAUGAGGAUAUACGUUGGUGAACAUCUGUGUGCUCCUACAUGAGGAUCACCCAUGUAGAAGGCAUGUCAC
apparent Kd [1]: 11.4 nM | apparent Kd [2]: 17.1 nM

GGAUAGGACAGAGGAUAUACGUGCUAGAGAUACUAGCAAAAUUUACUCACAUGAGGAUCACCCAUGUAGAAGGCUGUCCUAUCG
apparent Kd [1]: 5.09 nM | apparent Kd [2]: 22.2 nM

AUAUGAUAGAUAGGAUAUACAUUGGAUUUAUAAGUAGAAGGAUCAAGUGGGAAUUAUACAUGAGGAUCACCCAUGUUUUUGGAU
apparent Kd [3]: 63.9 nM | apparent Kd [4]: 43.9 nM

GCCAGAGCAGGAUAUCUAUAUUAUCACAUGAGGAUCACCCAUGUCCAGCGAAAGCUGGAGGGAGAAGGGCUCUGGC
apparent Kd [1]: 73.2 nM | apparent Kd [2]: 33.8 nM

CCGUUGGGCUAGAAGGCUCCGGGAGGGCCGCGGAGAGGAUAUAGCACAUGAGGAUCACCCAUGUGGUAUGACCUUAUGUAAUCA
apparent Kd [1]: 37.4 nM | apparent Kd [2]: 82.7 nM

ACAUUUAAUACAGGAUAUGUUAGUAUACAGUAGAUUGGUUAUUACAUAAUAACAGAAGGGUAGAACAUGAGGAUCACCCAUGUA
apparent Kd [3]: 217 nM | apparent Kd [4]: 106 nM

UGACGGCACACAGGAUAUAGCGCAGAAAGUACGCUAGAAGGGUGAGCACUCGUCCGGGCACAUGAGGAUCACCCAUGUCGUCGA
apparent Kd [3]: 204 nM | apparent Kd [4]: 472 nM

GCAGCAUAAAUUAUACAUGAGGAUCACCCAUGUUACAUGUGUAAGGAUAUUGAGGUUAUUAUUGGCAAGAAGGUACAAUGCUGC
apparent Kd [3]: 15.2 nM | apparent Kd [4]: 8.57 nM

UGUAUGUAGGCAGGAUAUACAUGAAUAUAUAUGAUGUAGUAUGAUGUAACAUGAGGAUCACCCAUGUAGAAGGGCCAGUGUAUA
apparent Kd [1]: 102 nM | apparent Kd [2]: 164 nM

UAUAACCGAGGAUAUACAUGAGGAUCACCCAUGUAAUGUAGUAUAAUGUAUGUAAAAUGUAGAAGGUGGGAUGU
apparent Kd [1]: 54.4 nM | apparent Kd [2]: 47 nM

GUUGUGUGAGGAUAUGCCUGGCCGUGUGGCCGGUUUGGGUGGCAGAAGGUACAUGAGGAUCACCCAUGUACGGG
apparent Kd [1]: 105 nM | apparent Kd [2]: 107 nM

CAUACACAUGAGGAUCACCCAUGUGAGGAUAUGCGUACGUUGUCCGUAGGCGACGUGCGCAGAAGGCGCUUGGU
apparent Kd [1]: 57.1 nM | apparent Kd [2]: 68.6 nM

GGUGGUUGAGGAUAUACGAACAUGUCGCCAGAUGUCAUGGUACAUGAGGAUCACCCAUGUAGAAGGUGGUUGUC
apparent Kd [1]: 357 nM | apparent Kd [2]: 576 nM

GUAAAGUGAGGAUAUGGUAAUUUAAUUAUUAAUUAAUUAAUCCAGAAGGCACAUGAGGAUCACCCAUGUAAAGG
apparent Kd [1]: 39.6 nM | apparent Kd [2]: 74.6 nM

UUUACAUGAGGAUCACCCAUGUAUAGAACGGUUAAUUAAAGUGAGGAUAUACAUAAUUUUAAAUUGUAGAAGGCACUGGGUACA
apparent Kd [3]: 14.4 nM | apparent Kd [4]: 19.9 nM

CAUUUACAUGAGGAUCACCCAUGUGAGGAUAUGGAAUGGUUCAUUGUCUGACCUCCUUCUAGAAGGCACAUCUC
apparent Kd [1]: 29.6 nM | apparent Kd [2]: 30.5 nM

CCUCGACAUGAGGAUCACCCAUGUCAGGAUAUUGUGUUUCGGGUUUUUUACCGUUAGGCAAGAAGGGAUGUGUG
apparent Kd [1]: 29.2 nM | apparent Kd [2]: 40.2 nM

CUGUUUCGUGUAGGAUAUGCAUAUUCCCAUUAUGCAGAAGGACAUGAGGAUCACCCAUGUAUGUUAUUAUCAUGUGUUACAUGC
apparent Kd [1]: 51 nM | apparent Kd [2]: 432 nM

AAUAACAGAGGAUAUACUAUUUUAUGUGUUUAUUGUUUUGAACAUGAGGAUCACCCAUGUAGAAGGCUGAAUGA
apparent Kd [1]: 29.9 nM | apparent Kd [2]: 35.8 nM

AAAGCUUCCGCCACAUGAGGAUCACCCAUGUCGUAACCGGGACAGGAUAUCCUCGAUGUAUUUGCGGAGAAGGGUCGCAGGUUA
apparent Kd [3]: 77.1 nM | apparent Kd [4]: 147 nM

AGUCGGAGCGGAGGAUAUACAUGAGGAUCACCCAUGUAAUAAAGUGAAGCCUGGAAACAGGCAAUGUAGAAGGCUGCUCCGACA
apparent Kd [1]: 11 nM | apparent Kd [2]: 74.8 nM

AAUAACAGAGGAUAUACUAUUUUAUGUAUUUAUUAUUUUGAACAUGAGGAUCACCCAUGUAGAAGGCUGAAUGA
apparent Kd [1]: 26.4 nM | apparent Kd [2]: 22 nM

UUAGCGUAAGUAAGGAUAUGCUGGUCGAAAGACCAGCAGAAGGUACAUGAGGAUCACCCAUGUUGAGUUGUUGC
apparent Kd [1]: 20 nM | apparent Kd [2]: 24.3 nM

CGUAGGUAGCUGGAGGAUAUUCGAGUGGUAACAUGAGGAUCACCCAUGUGGUGAGAGGAACAUGAGGAGAAGGCUAGCUGCCUGC
apparent Kd [3]: 1290 nM | apparent Kd [4]: 1530 nM
